Screening results (PubChem)
A1 inh – caspase 3/7 activation in MEF A1-2A-BIM cells, primary screen, A1 inhibitor project, cell-based, luminescence, HTS; hit rate 0.066% among 330,000; caspase activation, % (test concentration not listed); Caspase-Glo 3/7 luminescence, 3 h; percent of clofoctol response, vehicle zero;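 active = over half of replicate activation scores above 10%, or exactly half above 10 with the replicate mean above 10; inconclusive = replicate mean below 10 yet half the replicates above 10; inactive = over half of replicates below 10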
NLRP3 yeast inh – NALP3 inflammasome inhibitors in reconstituted yeast, primary screen, luminescence, uHTS. Yeast reconstituted NLRP3/ASC/caspase-1, beta-gal luminescence, 24 h. inhibition, % at 10 µM. hit rate 0.39% among 330,000. AID 2825, 2010;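 active = inhibition of 50% or more; inactive = inhibition below 50%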;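 note: plate controls were induced DMSO wells for no effect and uninduced yeast grown without galactose for full effect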
MC4R barr agon – MC4R agonists recruiting beta-arrestin, primary screen, cell-based, luminescence, agonist arm of biased-ligand search | U2OS MC4R beta-arrestin complementation; percent of melanotan II response, DMSO zero | activation, % at 8.9 µM | hit rate 0.98% among 360,000;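 active = activation above a per-plate cutoff, the mean activation of sample wells on that plate plus 3 SD, cut at about 8% in these data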
Target sequence (P32245 whole entry, looked up): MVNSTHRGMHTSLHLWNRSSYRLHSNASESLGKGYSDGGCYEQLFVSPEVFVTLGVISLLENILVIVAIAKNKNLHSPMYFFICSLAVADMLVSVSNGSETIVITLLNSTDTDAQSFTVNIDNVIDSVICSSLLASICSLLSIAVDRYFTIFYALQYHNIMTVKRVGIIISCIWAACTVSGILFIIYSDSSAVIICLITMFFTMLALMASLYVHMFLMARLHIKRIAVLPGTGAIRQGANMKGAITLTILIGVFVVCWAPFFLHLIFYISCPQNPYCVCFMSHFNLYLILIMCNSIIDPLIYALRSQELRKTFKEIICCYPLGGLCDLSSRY
Tb MetRS inh – T. brucei MetRS inhibitors, primary screen, biochemical, luminescence; inhibition, % at 11.9 µM; hit rate 0.4% among 360,000; purified T. brucei MetRS, ATP depletion, Kinase-Glo luminescence;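 active = inhibition above a per-plate cutoff of the control wells' mean inhibition plus 3 SD, cut at about 5.5% in these data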;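 note: 0% = DMSO wells median and 100% = median of wells with control inhibitor compound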
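Material – parasite MetRS enzyme · Medium – HEPES-MgCl2-KCl buffer plus DTT, spermine, BSA, pyrophosphatase · Reagent – ATP, methionine and E. coli bulk tRNA substrates · Times – 15 min enzyme-compound preincubation, 2 h reaction, 10 min detection, 25 °C · Measured by – luminescence of leftover ATP · Evaluation – percent inhibition relative to median high and low control wells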
MC4R antagonist – MC4R antagonists of cAMP signaling, primary screen, cell-based, TR-FRET, antagonist arm of biased-ligand search; Melanocortin receptor 4 (Homo sapiens), P32245; MC4R-expressing cells, MTII-stimulated cAMP, LANCE TR-FRET; inhibition, % at 6.5 µM; hit rate 0.48% among 360,000; AID 540295, 2011;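 active = inhibition above its plate's cutoff, the mean of tested wells on that plate plus 3 SD, cut at about 29% in these data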;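 note: 0% = Melanotan II alone and 100% = Melanotan II plus saturating MCL0020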
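Material: U2OS-MC4R stable cell line | Reagent: Melanotan II challenge after compound preincubation | Doses: One concentration, 6.5 µM nominal | Incubation: 30-min compound preincubation, 1-h Melanotan II challenge, 1-h detection, room temperature | Signal: TR-FRET cAMP assay | Replicates: One well per compound, no replicates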
NALP1 yeast inh – NALP1 inflammasome inhibitors in reconstituted yeast, colorimetric, S. cerevisiae, triplicate retest | S. cerevisiae NALP1/ASC/caspase-1 growth, X-gal OD620, 72 h | inhibition, % at 10 µM | hit rate 0.61% among 280,000; in the data active = inhibition mostly above about 24%, no sharp cut-off; inactive = mostly below about 32%
Tb MetRS conf – T. brucei MetRS inhibitors, confirmation, biochemical, luminescence | shares compounds with Tb MetRS inh | T. brucei MetRS enzyme, luminescence (ATP depletion) | inhibition, % at 11.9 µM | hit rate 93% among 1,400; in the data active = inhibition above about 7%
Jurkat tox – Jurkat T cell cytotoxicity, cytotoxicity control for T. brucei MetRS inhibitor project, luminescence, high throughput; shares compounds with Tb MetRS inh; Jurkat cells viability, ATP luminescence; inhibition, % at 8.3 µM; hit rate 12% among 1,400; AID 624413, 2012; in the data active = inhibition above about 15%;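 note: 0% = vehicle and 100% = reference inhibitor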
Tb MetRS inh FP – T. brucei MetRS inhibitors, orthogonal assay for T. brucei MetRS inhibitor project, biochemical, fluorescence polarization; shares compounds with Tb MetRS inh; purified T. brucei MetRS; inhibition, % at 11.9 µM; hit rate 44% among 1,400; AID 651607, 2012; in the data active = inhibition above about 17%;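 note: 0% = vehicle wells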
Active calls of the source: *; ? = inconclusive; . = no result shown. The list is not random: actives were taken first. Their share in the collection is about 2.5%.

SMILES	A1 inh	NLRP3 yeast inh	MC4R barr agon	Tb MetRS inh	MC4R antagonist	NALP1 yeast inh	Tb MetRS conf	Jurkat tox	Tb MetRS inh FP
COc1ccc(CNC(=O)CSc2nnc3c(n2)[nH]c2ccc(C)cc23)cc1	0.1	-1.2	-0.9	33.5*	12.8	0.4	82.2*	0.3	55.1*
COc1ccc(OC)c(C2C(C#N)=C(N)Oc3cc(N)ccc32)c1 (stereo not drawn)	-0.4	4.9	-1.8	35.9*	-1.9	16.9	3.7	12.2	3.6
Cc1ccc(S(=O)(=O)Nc2ccnc3ccccc23)cc1	0.1	10.5	-0.4	7.0*	-2.5	6.9	14.7*	8.3	8.4
CC(C)CNC(=O)CCCSc1nc2ccccc2[nH]1	0.4	23.9	-0.1	-0.6	0.6	11.2	.	.	.
Oc1ccc(C=NNC(=S)Nc2ccccc2)nc1	.	.	-1.8	-0.2	6.3	.	.	.	.
Cc1ccc(NC(=O)COC(=O)C2(c3ccc(Cl)cc3)CCCC2)cc1	-0.3	18.8	3.5	6.9*	4.8	27.7	12.1*	3.3	11.9
O=C(Cn1ncc(Cl)c(Cl)c1=O)NC1CCS(=O)(=O)C1 (stereo not drawn)	0.0	1.3	0.5	-0.4	7.3	.	.	.	.
Cc1cc(C)nc(NS(=O)(=O)c2ccc(NC(=O)Nc3ccccc3F)cc2)n1	-2.7	5.6	-1.4	7.3*	0.0	29.3	16.2*	-8.2	2.3
Cc1cccc(NC(=O)CCCSc2nc3ccccc3[nH]2)c1	0.3	4.1	1.2	17.4*	6.7	20.9	17.6*	7.1	6.0
COc1ccc(CNC(=O)CSc2nc3ccccc3n2C(C)=O)cc1	1.8	15.0	-0.2	17.1*	9.8	6.2	28.5*	-2.6	9.8
Cc1ccc2nc(SCC(=O)NCc3ccc(F)cc3)[nH]c2c1	0.6	9.6	3.6	18.1*	13.1	4.6	22.0*	-0.8	5.7
CCCc1c(NC(=O)Nc2ccc(F)cc2)cnn1-c1ccccc1	0.2	9.2	-2.2	7.1*	10.7	-0.1	17.2*	-6.7	8.4
CCOC(=O)CNC(=O)C1CCCc2c1[nH]c1ccc(Cl)cc21 (stereo not drawn)	-0.2	26.1	-1.0	12.2*	-4.4	17.3	19.9*	0.3	4.4
COc1ccc(/C=N/NC(=O)CCCOc2ccc(Cl)cc2Cl)cc1[N+](=O)[O-]	-0.9	-0.9	-0.6	1.3	0.3	-1.5	.	.	.
O=C(Cc1ccccc1)Nc1nonc1NC(=O)c1ccccc1	-0.5	13.5	-1.5	9.1*	10.1	9.2	16.2*	3.8	10.3
Cn1nc(C(F)(F)F)c(-c2cccc(C(F)(F)F)c2)c1NC(=O)Nc1ccc(F)cc1	?	-9.8	-0.1	40.6*	5.9	17.2	58.4*	10.2	38.3*
COP(=O)(OC)C(Nc1cc(Cl)cc(Cl)c1)c1cccc(O)c1 (stereo not drawn)	0.5	13.6	-3.2	5.7*	5.6	13.9	14.5*	-0.6	4.0
CC1CC2OC2CC1COC(=O)C1CC2OC2CC1C (stereo not drawn)	.	.	0.2	-0.2	13.5	.	.	.	.
C[C@@H]1CN([C@H](C)CO)C(=O)CCCn2cc(nn2)CO[C@H]1CN(C)S(=O)(=O)c1ccccc1F	.	.	.	-0.7	.	.	.	.	.
Cc1ccc(C(=O)OCC(=O)NC2CCCCC2)cc1S(=O)(=O)N1CCCCC1	.	1.1	-1.0	-0.4	-4.2	.	.	.	.
CCOC(=O)C1=C(CC)Nc2ccccc2N=C1NC(=O)Nc1ccc(Cl)c(Cl)c1	0.5	9.6	0.8	37.1*	-3.9	-0.7	97.3*	17.3*	117.2*
Cc1ccc(-c2cnc(C(O)c3cc(F)cc(Cl)c3)[nH]2)cc1 (stereo not drawn)	.	.	-0.2	10.4*	10.0	.	39.4*	1.7	14.5
Cc1nc2ccccc2n(CC(=O)Nc2cc(Cl)cc(Cl)c2)c1=O	0.2	15.7	-1.8	5.8*	4.4	6.3	11.0*	-4.0	6.8
CC1CCCC(C)N1C(=O)c1cc(-c2ccco2)on1 (stereo not drawn)	-0.4	3.4	0.2	-1.6	-4.3	4.4	.	.	.
Cc1cnc(C(=O)Nc2c(-c3ccccc3)[nH][nH]c2=O)cn1	.	.	.	-1.1	.	.	.	.	.
SMILES	A1 inh	NLRP3 yeast inh	MC4R barr agon	Tb MetRS inh	MC4R antagonist	NALP1 yeast inh	Tb MetRS conf	Jurkat tox	Tb MetRS inh FP
CCN1CCN(c2oc(-c3ccccc3)nc2S(=O)(=O)c2ccc(C)cc2)CC1	.	19.4	-0.3	-0.3	-2.2	.	.	.	.
OC(c1cc(F)cc(Cl)c1)c1ncc(-c2ccc3ccccc3c2)[nH]1 (stereo not drawn)	.	.	1.7	76.5*	0.1	.	92.0*	9.2	75.0*
O=C(Cc1ccc(NC(=O)C2CCCN(C(=O)c3ccccc3)C2)cc1)Nc1ccc(C(=O)N2CCOCC2)cc1 (stereo not drawn)	.	.	1.1	1.3	10.5	.	.	.	.
CC(=O)CSc1nc(N)c(C#N)c(-c2cccs2)c1C#N	0.7	3.3	-0.7	-0.6	3.7	15.8	.	.	.
CN(CC(=O)Nc1ccc(Cl)cc1)CC(=O)Nc1cccc(Br)c1	0.6	30.1	0.5	29.9*	16.4	7.4	49.3*	7.3	28.5*
CCN1C(=O)C(CC(=O)Nc2ccc(OC)cc2)N(CCc2ccccc2)C1=S (stereo not drawn)	-0.2	18.3	2.5	43.3*	10.2	-8.5	40.2*	1.1	25.4*
Cc1cccc(CSCCNC(=O)Nc2ccccc2)c1	0.1	24.7	1.9	15.5*	26.4	33.7	24.4*	-4.8	14.2
O=C(CN1C(=O)COc2ccc(Cl)cc21)NCC1CCCO1 (stereo not drawn)	0.4	3.2	0.3	0.2	10.7	0.9	.	.	.
O=C(Cc1cccc(NC(=O)C2CCN(S(=O)(=O)c3cccc([N+](=O)[O-])c3)CC2)c1)Nc1cccc(C(=O)N2CCOCC2)c1	.	.	-1.7	-1.1	4.6	.	.	.	.
O=C(/C=C/Nc1cccc(F)c1)c1ccco1	-2.9	19.5	-0.4	-0.6	2.3	15.1	.	.	.
CN(Cc1cn(Cc2cccc(Cl)c2)nn1)C1CN(Cc2cn(Cc3cccc(Cl)c3)nn2)S(=O)(=O)C1 (stereo not drawn)	.	.	.	-0.1	.	.	.	.	.
COc1ccccc1NC(=O)c1nnn(CC(=O)Nc2cccc(SC)c2)c1N	0.4	-10.0	2.2	6.0*	-6.9	.	7.6*	-2.2	14.6
O=Cc1ccc(C(=O)OCC(=O)NC(=O)Nc2ccccc2F)cc1	0.9	14.5	3.6	0.3	13.2	.	.	.	.
